Active and inactive are the calls of the source. The rule behind the calls is not given here.

Test [1] has as its target T1, Aurora kinase B (Homo sapiens, UniProt Q96GD4). In words: Inhibition of recombinant full length human N-terminal GST-tagged Aurora B expressed in baculovirus infected Sf9 cells at 10 uM using myelin basic protein as substrate after 60 mins by ADP-Glo luminescence assay relative to control. In a few lines:
(§1)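 Purified active Aurora A or Aurora B with myelin basic protein substrate and 10 µM ATP; compounds dissolved in DMSO and tested at a single concentration (10 µM screen, or 1 µM). Reaction 60 min at room temperature, then ADP-Glo reagent 30 min and detection reagent 30 min; luminescence read. Inhibition expressed relative to 10 µM staurosporine.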
(In ADP-Glo the light output rises with the ADP produced.)

The target of test [2] is T2, Aurora kinase A (Homo sapiens) (UniProt O14965).
T2 sequence (whole entry): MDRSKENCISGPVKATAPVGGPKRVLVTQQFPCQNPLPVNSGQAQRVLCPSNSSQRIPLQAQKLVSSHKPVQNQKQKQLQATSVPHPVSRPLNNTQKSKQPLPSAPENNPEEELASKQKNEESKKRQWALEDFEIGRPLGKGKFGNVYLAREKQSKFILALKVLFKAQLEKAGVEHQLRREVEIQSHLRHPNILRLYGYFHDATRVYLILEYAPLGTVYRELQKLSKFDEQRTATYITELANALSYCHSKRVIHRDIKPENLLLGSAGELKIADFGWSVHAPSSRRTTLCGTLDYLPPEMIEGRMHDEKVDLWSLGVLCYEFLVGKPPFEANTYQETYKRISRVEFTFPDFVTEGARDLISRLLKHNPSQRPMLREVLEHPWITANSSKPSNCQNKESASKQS
Put plainly: Inhibition of recombinant full length human N-terminal GST-tagged Aurora A expressed in baculovirus infected Sf9 cells at 10 uM using myelin basic protein as substrate after 60 mins by ADP-Glo luminescence assay relative to control. The method, boiled down:
as §1

Test [3] has as its target T1, Aurora kinase B. In words: Inhibition of recombinant full length human N-terminal GST-tagged Aurora B expressed in baculovirus infected Sf9 cells using myelin basic protein as substrate after 60 mins by ADP-Glo luminescence assay. The method, boiled down: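 ADP-Glo assay with purified active Aurora B, myelin basic protein substrate, 10 µM ATP, 60 min kinase reaction at room temperature followed by luminescence detection. IC50 determined for compounds exceeding 50% inhibition relative to staurosporine, calculated by curve fitting.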

Test [4] addresses T1, Aurora kinase B. Put plainly: Inhibition of recombinant full length human N-terminal GST-tagged Aurora B expressed in baculovirus infected Sf9 cells at 1 uM using myelin basic protein as substrate after 60 mins by ADP-Glo luminescence assay relative to control. In a few lines: as §1
For test [5], the target named is T2, Aurora kinase A (Homo sapiens). Put plainly: Inhibition of recombinant full length human N-terminal GST-tagged Aurora A expressed in baculovirus infected Sf9 cells at 1 uM using myelin basic protein as substrate after 60 mins by ADP-Glo luminescence assay relative to control. The method, boiled down:
as §1

Test [6] deals with T1, Aurora kinase B. Put plainly: Inhibition of Aurora B in human HeLa cells assessed as reduction in histone H3 phosphorylation at Ser10 residue after 1 hr by Western blot analysis. It is filed as cell-based. The method, boiled down:
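HeLa cells synchronized in mitosis by a 16 h Monastrol block, then released into Monastrol-free medium containing inhibitor at graded concentrations; Hesperadin 5 µM and DMSO as references. Cells harvested 1 h after release, lysed in RIPA with protease/phosphatase inhibitors, 20 µg protein resolved on 8~15% SDS-PAGE. Immunoblotted for phospho-H3S10, total histone H3, α-tubulin and Aurora B.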
In general terms: In western blotting, separated proteins are transferred to a membrane and probed.

For test [7], the system named is HeLa. In words: Cell cycle arrest in human HeLa cells assessed as increase in accumulation at G2/M phase at 50 uM after 24 hrs by propidium iodide staining based flow cytometry relative to control. In kind it is functional. The method, boiled down:
(§2)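 HeLa cells seeded the day before and exposed to inhibitor (10 or 50 µM) or DMSO for 24 h, harvested non-enzymatically, fixed in cold 70% EtOH at 4 °C for 2 h, stained with PI/Triton X-100 solution containing RNase A (25 °C, 20 min, dark). Cell cycle distribution was measured by flow cytometry, and the G2/M percentage was compared with DMSO.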
For orientation: In flow cytometry, cells or beads pass a laser one at a time.

The test system of test [8] is HeLa. In words: Cell cycle arrest in human HeLa cells assessed as accumulation at G2/M phase at 50 uM after 24 hrs by propidium iodide staining based flow cytometry (reference value: 12 %). In kind it is functional. The method, boiled down:
as §2

T1 sequence (Q96GD4 whole entry): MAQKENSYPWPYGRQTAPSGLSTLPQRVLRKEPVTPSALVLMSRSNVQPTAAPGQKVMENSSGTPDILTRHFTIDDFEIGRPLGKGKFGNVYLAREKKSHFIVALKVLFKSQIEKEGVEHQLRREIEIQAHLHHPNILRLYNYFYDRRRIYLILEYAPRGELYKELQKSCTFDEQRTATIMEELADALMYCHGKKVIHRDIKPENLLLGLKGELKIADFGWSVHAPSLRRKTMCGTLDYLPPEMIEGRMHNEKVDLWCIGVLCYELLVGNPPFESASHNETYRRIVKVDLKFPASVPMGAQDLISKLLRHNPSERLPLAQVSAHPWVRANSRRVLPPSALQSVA

Broadly, the inhibition is the drop in the measured response relative to a control, in per cent. As to `O=C(Nc1ccccc1CNc1nc2ccc(OCCN3CCOCC3)cc2s1)c1ccccc1`, the inhibition result (at Aurora kinase B [1]; in test [2]) was “inactive” each time.
As a reminder, the IC50 is the point on the concentration scale where inhibition reaches its midpoint. Take `O=C(Nc1cccc(CNc2nc3ccc(OCCN4CCOCC4)cc3s2)c1)c1ccc(Cl)cc1`: the inhibition on Aurora kinase B [1] amounted to 42%. Further, the inhibition entry in test [2] was “inactive”. Further, the concentration for half-maximal inhibition (IC50) at Aurora kinase B [3] came out at 6.2 µM.
Turning to `O=C(Nc1cccc(Cl)c1)Nc1cccc(CNc2nc3ccc(OCCN4CCOCC4)cc3s2)c1`, the inhibition at Aurora kinase B [4] amounted to 33%. In addition, the IC50 on Aurora kinase B [3] amounted to 1 µM. Besides, the inhibition entry in test [5] is “inactive”.
`O=C(Nc1ccc(CNc2nc3ccc(OCCN4CCOCC4)cc3s2)cc1)c1cccc(Cl)c1`: the inhibition at Aurora kinase B [1] amounted to 91%. For the same molecule, in test [2], the inhibition entry was “inactive”. Further, the half-maximal inhibitory concentration (IC50) on Aurora kinase B [3] amounted to 1.4 µM.
Regarding `CN(C)CCOc1ccc2nc(NCc3ccc(NC(=O)Nc4ccc(Cl)cc4)cc3)sc2c1`, at Aurora kinase B [4], the inhibition stood at 65%. Moreover, the IC50 on Aurora kinase B [3] was 0.32 µM. In addition, in test [5], the inhibition result is “inactive”.
The matching figures for `O=C(Nc1ccc(CNc2nc3ccc(OCCN4CCOCC4)cc3s2)cc1)Nc1ccc(Cl)c(Cl)c1`: 77%, 0.27 µM and 2%.
The matching figures for `COc1ccc(NC(=O)Nc2ccc(CNc3nc4ccc(OCCN5CCOCC5)cc4s3)cc2)cc1`: 79%, 0.25 µM and “inactive”.
The matching figures for `O=C(Nc1ccc(Cl)cc1)Nc1cccc(CNc2nc3ccc(OCCN4CCOCC4)cc3s2)c1`: 31%, 1.2 µM and “inactive”.
On to `O=C(Nc1ccccc1)Nc1cccc(CNc2nc3ccc(OCCN4CCOCC4)cc3s2)c1`, for which the inhibition on Aurora kinase B [4] worked out at 37%. Besides, at Aurora kinase B [3], the IC50 was 3.1 µM. For the same molecule, the inhibition entry in test [5] was “inactive”.
On to `O=C(Nc1ccc(Br)cc1)n1ccc(CNc2nc3ccc(OCCN4CCOCC4)cc3s2)n1`, for which, at Aurora kinase B [1], the inhibition is 31%.
Regarding `O=C(Nc1ccc(Br)cc1)Nc1ccc(CNc2nc3ccc(OCCN4CCOCC4)cc3s2)cc1`, the inhibition result at Aurora kinase B [6] is “Dose-dependent effect”; on Aurora kinase B [4] it was 83%; in test [5] it was 9%. Also, in the test with HeLa [7], the “fold change (FC)” value is more than 2. Besides, the IC50 on Aurora kinase B [3] came to 0.09 µM.
Turning to `O=C(Nc1cccc(CNc2nc3ccc(OCCN4CCOCC4)cc3s2)c1)c1ccc(F)cc1`, the inhibition on Aurora kinase B [1] was found to be 56%. Besides, the inhibition result in test [2] is “inactive”. Besides, the concentration for half-maximal inhibition (IC50) on Aurora kinase B [3] stood at 9 µM.
With `O=C(Nc1ccccc1)Nc1ccc(CNc2nc3ccc(OCCN4CCOCC4)cc3s2)cc1`, the inhibition at Aurora kinase B [4] amounted to 91%. Besides, the IC50 on Aurora kinase B [3] came out at 0.27 µM. The inhibition entry in test [5] was “inactive”.
As to `O=S(=O)(Nc1ccc(CNc2nc3ccc(OCCN4CCOCC4)cc3s2)cc1)c1ccc(F)cc1`, the inhibition at Aurora kinase B [1] turned out to be 30%. Moreover, the inhibition entry in test [2] was “inactive”.
Taken in the same sequence, the figures for `O=S(=O)(Nc1ccc(CNc2nc3ccc(OCCN4CCOCC4)cc3s2)cc1)c1ccc(Cl)cc1` were 28% and “inactive”.
As for `O=C(Nc1ccc(F)cc1)Nc1ccc(CNc2nc3ccc(OCCN4CCOCC4)cc3s2)cc1`, at Aurora kinase B [4], the inhibition amounted to 44%. The IC50 on Aurora kinase B [3] came to 0.7 µM. The inhibition result in test [5] is “inactive”.
For `O=C(Nc1ccc(Cl)cc1)n1ccc(CNc2nc3ccc(OCCN4CCOCC4)cc3s2)n1`, at Aurora kinase B [1], the inhibition came to 31%.
On to `O=C(Nc1ccc(CNc2nc3ccc(OCCN4CCOCC4)cc3s2)cc1)c1ccccc1`, for which the inhibition at Aurora kinase B [1] was determined as 25%. Moreover, the inhibition entry in test [2] was “inactive”.
Taken in the same sequence, the figures for `O=C(Nc1cccc(CNc2nc3ccc(OCCN4CCOCC4)cc3s2)c1)c1ccccc1` were 24% and “inactive”.
Turning to `O=C(Nc1ccc(Cl)cc1)Nc1ccc(CNc2nc3ccc(OCCN4CCOCC4)cc3s2)cc1`, the Activity in the test with HeLa [8] stood at 17%. Besides, the inhibition entry was “Dose-dependent effect” at Aurora kinase B [6] and 100% on Aurora kinase B [4]. Moreover, the IC50 at Aurora kinase B [3] stood at 0.12 µM. In addition, the inhibition entry in test [5] is “inactive”.
Regarding `O=C(Nc1ccc(Cl)cc1)Nc1ccc(CNc2nc3ccc(OCCN4CCCCC4)cc3s2)cc1`, at Aurora kinase B [4], the inhibition came to 5%. In addition, the IC50 on Aurora kinase B [3] was 2.3 µM. For the same molecule, the inhibition entry in test [5] is “inactive”.
The matching figures for `O=C(Nc1ccc(CNc2nc3ccc(OCCN4CCOCC4)cc3s2)cc1)Nc1cccc(Cl)c1`: 67%, 0.46 µM and “inactive”.
The matching figures for `COc1ccc(NC(=S)Nc2ccc(CNc3nc4ccc(OCCN5CCOCC5)cc4s3)cc2)cc1`: 72%, 0.36 µM and “inactive”.
For the molecule `S=C(Nc1ccc(Cl)cc1)Nc1ccc(CNc2nc3ccc(OCCN4CCOCC4)cc3s2)cc1`, the inhibition on Aurora kinase B [4] was 94%; in test [5], 3%. The 50% inhibitory concentration (IC50) at Aurora kinase B [3] was found to be 0.11 µM.
With `O=C(Nc1ccc(F)cc1)n1ccc(CNc2nc3ccc(OCCN4CCOCC4)cc3s2)n1`, on Aurora kinase B [1], the inhibition was found to be 5%.
Take `O=C(Nc1cccc(CNc2nc3ccc(OCCN4CCOCC4)cc3s2)c1)c1ccc([N+](=O)[O-])cc1`: the inhibition on Aurora kinase B [1] turned out to be 17%. In test [2], the inhibition result is “inactive”.
Taken in the same sequence, the figures for `O=C(Nc1cccc(CNc2nc3ccc(OCCN4CCOCC4)cc3s2)c1)c1cccc(Cl)c1` were 30% and “inactive”.
Regarding `COc1ccc(C(=O)Nc2ccc(CNc3nc4ccc(OCCN5CCOCC5)cc4s3)cc2)cc1`, at Aurora kinase B [1], the inhibition is 85%. Besides, the inhibition entry in test [2] is “inactive”. Besides, the IC50 on Aurora kinase B [3] was 0.7 µM.
Taken in the same sequence, the figures for `O=C(Nc1ccc(CNc2nc3ccc(OCCN4CCOCC4)cc3s2)cc1)c1ccc(Cl)cc1` were 59%, “inactive” and 3 µM.
As for `O=C(Nc1ccc(Cl)c(Cl)c1)n1ccc(CNc2nc3ccc(OCCN4CCOCC4)cc3s2)n1`, the inhibition at Aurora kinase B [1] worked out at 46%.
For the molecule `O=S(=O)(Nc1ccc(CNc2nc3ccc(OCCN4CCOCC4)cc3s2)cc1)c1ccccc1`, on Aurora kinase B [1], the inhibition was found to be 16%. Moreover, the inhibition entry in test [2] was “inactive”.
`O=C(Nc1ccccc1)n1ccc(CNc2nc3ccc(OCCN4CCOCC4)cc3s2)n1`: the inhibition at Aurora kinase B [1] came out at 12%.
